{
  "source": "paper PMC3065392",
  "about": "(Lipids, 2010)",
  "target": "T1, ADRP (adipose differentiation-related protein) (Mus musculus, UniProt P43883)",
  "T1 sequence (P43883 2-425)": "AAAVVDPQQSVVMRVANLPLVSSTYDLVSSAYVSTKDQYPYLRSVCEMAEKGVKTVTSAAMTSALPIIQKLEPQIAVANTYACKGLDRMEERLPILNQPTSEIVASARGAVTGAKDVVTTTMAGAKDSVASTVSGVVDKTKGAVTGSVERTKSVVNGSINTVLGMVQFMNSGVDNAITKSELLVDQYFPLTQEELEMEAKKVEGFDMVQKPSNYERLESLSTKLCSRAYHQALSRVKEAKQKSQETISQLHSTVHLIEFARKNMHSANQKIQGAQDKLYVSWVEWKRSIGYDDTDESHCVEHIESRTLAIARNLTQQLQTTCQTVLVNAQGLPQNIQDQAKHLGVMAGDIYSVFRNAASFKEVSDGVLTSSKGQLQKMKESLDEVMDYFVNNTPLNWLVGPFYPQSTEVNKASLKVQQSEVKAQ",
  "experiment": "fluorescence saturation binding titration, single-site fit",
  "outline": "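Stepwise titration of the NBD-labelled lipid (NBD-sphingomyelin or NBD-phosphatidylcholine, 100 µM stock) into ADRP (180 nM) in 10 mM phosphate buffer, pH 7.4. After each addition, samples were mixed 3–4 min at 25°C and the NBD probe was excited; emission 490–600 nm was integrated and corrected for blank and background. Kd and Bmax come from a single-site fit of three independent measurements (mean ± SE).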",
  "data": [
    {"compound": "CCCCCCCCCCCCCCCC(=O)OC[C@H](COP(=O)([O-])OCC[N+](C)(C)C)OC(=O)CCCCCNc1ccc([N+](=O)[O-])c2nonc12", "note": "[NBD-phosphatidylcholine, 2-(6-(7-nitrobenz-2-oxa-1,3-diazol-4-yl)amino)hexanoyl-1-hexadecanoyl-sn-glycero-3-phosphocholine]", "values": [
      {"measurement": "Kd", "value": "15 ± 3", "unit": "nM"}
    ]},
    {"compound": "CCCCCCCCCCCCC/C=C/[C@@H](O)[C@H](COP(=O)([O-])OCC[N+](C)(C)C)NC(=O)CCCCCNc1ccc([N+](=O)[O-])c2nonc12", "note": "[NBD-sphingomyelin, 6-((N-(7-nitrobenz-2-oxa-1,3-diazol-4-yl)amino)-hexanoyl)sphingosyl-phosphocholine]", "values": [
      {"measurement": "Kd", "value": "257 ± 64", "unit": "nM"}
    ]}
  ]
}
